Assay results of several laboratories.
Each line is one published result; the experiments were not run side by side.
lecA: PA-I galactophilic lectin (lecA, Pseudomonas aeruginosa, UniProt Q05097)
CHRM2: Muscarinic acetylcholine receptor M2 (CHRM2, Homo sapiens, UniProt P08172)
Oprd1: Delta-type opioid receptor (Oprd1, Mus musculus, UniProt P32300)

| Compound | target | test | setting | endpoint | result |
| --- | --- | --- | --- | --- | --- |
| CC(C)[C@H](NC(=O)[C@H](CCCCN)NC(=O)[C@@H](NC(=O)[C@@H]1CCCN1C(=O)[C@H](CCCNC(=N)N)NC(=O)CNC(=O)[C@@H](NC(=O)[C@@H](NC(=O)CNC(=O)[C@H](CO)NC(=O)CNC(=O)CCCC[C@@H]1SC[C@@H]2NC(=O)N[C@@H]21)[C@@H](C)O)[C@@H](C)O)[C@@H](C)O)C(=O)N[C@@H](Cc1ccccc1)C(=O)N[C@H](C(=O)N1CCC[C@H]1C(=O)N1CCC[C@H]1C(=O)N[C@@H](Cc1ccccc1)C(=O)N[C@@H](CCCCN)C(=O)N[C@H](C(=O)N[C@@H](CCCCN)C(=O)N[C@@H](CO)C(=O)N[C@@H](Cc1c[nH]cn1)C(=O)N[C@@H](Cc1ccccc1)C(=O)N[C@@H](Cc1c[nH]cn1)C(N)=O)[C@@H](C)O)C(C)C | DMC1 (Homo sapiens, UniProt Q14565) | binding, BLI |  | Kd | 0.0013 µM |
| N[C@H](CO)Cc1ccccc1 | Phenylalanine-4-hydroxylase (Pah, Rattus norvegicus, UniProt P04176) | binding, fluorescence | pH 7.5 | Kd | 10600 µM |
| Cc1nccc2c1[nH]c1ccccc12 | Amine oxidase [flavin-containing] A (Maoa, Rattus norvegicus, UniProt P21396) | enzyme activity, inhibitor |  | Ki | 0.75 µM |
| CC[C@H](C)[C@H](NC(=O)[C@H](Cc1ccccc1)NC(=O)[C@H](CC(=O)O)NC(=O)[C@H](CCCNC(=N)N)NC(=O)[C@@H](NC(=O)[C@H](C)NC(=O)[C@H](CC(C)C)NC(=O)[C@H](CC(N)=O)NC(=O)[C@H](CC(=O)O)NC(=O)[C@H](CC(C)C)NC(=O)[C@@H](NC(=O)[C@@H](NC(=O)[C@H](CO)NC(=O)[C@H](CCSC)NC(=O)[C@H](CCC(=O)O)NC(=O)[C@H](CC(=O)O)NC(=O)[C@H](CO)NC(=O)[C@H](Cc1ccccc1)NC(=O)[C@H](CO)NC(=O)CNC(=O)[C@H](CC(=O)O)NC(=O)[C@H](C)NC(=O)[C@@H](N)Cc1c[nH]cn1)[C@@H](C)O)[C@@H](C)CC)[C@@H](C)O)C(=O)N[C@@H](CC(N)=O)C(=O)N[C@@H](Cc1c[nH]c2ccccc12)C(=O)N[C@@H](CC(C)C)C(=O)N[C@H](C(=O)N[C@@H](CCC(N)=O)C(=O)N[C@H](C(=O)N[C@@H](CCCCN)C(=O)N[C@H](C(=O)N[C@H](C(=O)N[C@@H](CC(=O)O)C(=O)O)[C@@H](C)O)[C@@H](C)CC)[C@@H](C)O)[C@@H](C)CC | Gastric inhibitory polypeptide receptor (Mus musculus, UniProt Q0P543) | reporter gene, agonist, luciferase |  | EC50 | > 1 µM |
| CC(C)C[C@H](NC(=O)CNC(=O)[C@H](C)NC(=O)c1ccc(S[C@@H]2O[C@H](CO)[C@H](O)[C@H](O)[C@H]2O)cc1)C(=O)N[C@@H](C)C(=O)NC[C@@H]1CCN(c2cc3c(cc2F)c(=O)c(C(=O)O)cn3C2CC2)C1 | lecA | ligand displacement, FP |  | Ki | 11.2 µM |
| CC(C)C[C@H](NC(=O)[C@H](Cc1ccccc1)NC(=O)[C@H](Cc1ccc(O)cc1)NC(=O)CNC(=O)[C@H](CCCCN)NC(=O)[C@H](CO)NC(=O)[C@H](CCC(N)=O)NC(=O)CNC(=O)[C@@H](NC(=O)[C@H](CO)NC(=O)[C@@H]1CCCN1C(=O)[C@H](CO)NC(=O)[C@H](CCC(N)=O)NC(=O)[C@H](Cc1ccc(O)cc1)NC(=O)[C@H](CCC(=O)O)NC(=O)[C@H](C)NC(=O)[C@H](CCCCN)NC(=O)[C@@H](N)Cc1ccccc1)C(C)C)C(=O)N[C@@H](Cc1ccccc1)C(=O)N[C@@H](CCCNC(=N)N)C(=O)N1CCC[C@H]1C(=O)N[C@@H](CCCNC(=N)N)C(=O)N[C@@H](CC(N)=O)C(N)=O | Neuromedin-U receptor 1 (Mus musculus, UniProt O55040) | inositol phosphate, agonist |  | EC50 | 0.000166 µM |
| COc1cc(C(=O)N2CC[C@@H](O)[C@@H](N)C2)cc2nc(-c3cc4ccccc4n3CC3CC3)n(C)c12 | CHRM2 | calcium signal, agonist |  | EC50 | > 15.8 µM |
| CC(C)[C@@H](Nc1nc(Cl)nc2c1ncn2[C@H]1[C@H](O)[C@H](O)[C@]2(CN)C[C@H]12)C1CC1 | CHRM2 | ligand displacement, radioligand |  | Ki | > 6.6 µM |
| Cc1cc(O)cc(C)c1C[C@H](N)C(=O)N[C@H](C)C(=O)N[C@@H](Cc1ccccc1)C(=O)N[C@@H](CCCN)C(N)=O | Oprd1 | ligand displacement, radioligand | cell membranes | Ki | 0.06 µM |
| CC(C)C[C@H](NC(=O)CNC(=O)[C@H](C)NC(=O)c1ccc(S[C@@H]2O[C@H](CO)[C@H](O)[C@H](O)[C@H]2O)cc1)C(=O)N[C@@H](C)C(=O)N1CCN(c2cc3c(cc2F)c(=O)c(C(=O)O)cn3C2CC2)CC1 | lecA | ligand displacement, FP |  | Ki | 12.9 µM |
| CC(=O)NC[C@H](NC(=O)[C@H](CCCNC(=N)N)NC(=O)[C@H](CCCNC(=N)N)NC(=O)[C@H](CC(C)C)NC(=O)[C@H](Cc1ccccc1)NC(=O)CNC(=O)CNC(=O)[C@H](Cc1ccc(O)cc1)NCc1ccccc1)C(=O)N[C@@H](CCCNC(=N)N)C(=O)N1CCC[C@H]1C(=O)N[C@@H](CCCCN)C(N)=O | Oprd1 | ligand displacement, radioligand | cell membranes | Ki | 2.29 µM |
